Source: PubChem BioAssay (The Scripps Research Institute Molecular Screening Center)
MC4R barr agon: MC4R agonists recruiting beta-arrestin, primary screen, cell-based, luminescence, agonist arm of biased-ligand search. 360,000 compounds, 0.98% hits. Melanocortin receptor 4 (Homo sapiens), P32245. activation, % at 8.9 µM. AID 540308, 2011. U2OS MC4R beta-arrestin complementation; percent of melanotan II response, DMSO zero;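 active means activation above a per-plate cutoff, the mean activation of sample wells on that plate plus 3 SD, cut at about 8% in these data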
MC4R antag cAMP: MC4R antagonists of cAMP signaling, primary screen, cell-based, TR-FRET, antagonist arm of biased-ligand search; Melanocortin receptor 4 (Homo sapiens), P32245; MC4R-expressing cells, MTII-stimulated cAMP, LANCE TR-FRET; 360,000 compounds, 0.48% hits; inhibition, % at 6.5 µM;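 active means inhibition above its plate's cutoff, the mean of tested wells on that plate plus 3 SD, cut at about 29% in these data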
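system = U2OS cells with stable human MC4R expression | also added = Melanotan II challenge after compound preincubation | dosing = one concentration, 6.5 µM nominal | incubation = compound 30 min, challenge 1 h, detection 1 h | measured by = TR-FRET with Eu-cAMP and labeled anti-cAMP, 671 nm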
GAA850 FXN act: FXN promoter activators, primary screen, cell-based, luciferase luminescence, HEK293 lucGAA850; HEK293 lucGAA850 FXN promoter luciferase reporter, 24 h; percent of 10 µM SAHA response; activation, % at 6 µM; 360,000 compounds, 0.56% hits; AID 540364, 2011;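 active means activation above the average of all compounds screened plus 3 SD, cutoff fixed separately per campaign, cut at about 7.5% in these data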
AHR activator: AHR activators, primary screen, cell-based, luminescence, luciferase reporter, human | Aryl hydrocarbon receptor (Homo sapiens), P35869 | AHR-responsive luciferase reporter cells | activation, % at 5 µM | AID 2796, 2010 | 320,000 compounds, 2.5% hits; in the data active means activation above about 47%
HTR2A ag: mouse Htr2a agonists via beta-arrestin recruitment, primary screen, cell-based, luminescence; 5-hydroxytryptamine receptor 2A (Mus musculus), P35363; CHO-K1 mHTR2A beta-arrestin complementation; percent of 30 µM serotonin response; activation, % at 7.6 µM; 360,000 compounds, 0.66% hits; AID 624169, 2012;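 active means activation above a run cutoff, the mean activation of all tested compounds plus 3 SD, cut at about 14% in these data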
Target sequence (P35363 whole entry, looked up): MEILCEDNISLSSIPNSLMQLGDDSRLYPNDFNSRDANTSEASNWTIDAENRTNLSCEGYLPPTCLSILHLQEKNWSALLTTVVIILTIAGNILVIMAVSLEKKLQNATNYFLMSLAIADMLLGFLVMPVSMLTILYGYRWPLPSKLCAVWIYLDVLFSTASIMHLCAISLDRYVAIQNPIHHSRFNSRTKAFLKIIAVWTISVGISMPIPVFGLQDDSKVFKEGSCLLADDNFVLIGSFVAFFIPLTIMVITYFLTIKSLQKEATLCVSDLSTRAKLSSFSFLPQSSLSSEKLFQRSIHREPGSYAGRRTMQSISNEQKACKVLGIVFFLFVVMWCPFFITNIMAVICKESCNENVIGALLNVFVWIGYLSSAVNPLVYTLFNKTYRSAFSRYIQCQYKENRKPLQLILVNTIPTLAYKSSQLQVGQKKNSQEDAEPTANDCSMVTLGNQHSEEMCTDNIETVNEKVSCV
MC4R barr conf: MC4R beta-arrestin agonists, retest, confirmation, cell-based, luminescence, U2OS; U2OS MC4R beta-arrestin recruitment; scaled DMSO 0%, Melanotan II 100%; activation, % at 8.9 µM; 2,400 compounds, 31% hits; shares compounds with MC4R barr agon; AID 602192, 2012;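 active means mean activation across replicates above the hit cutoff set in the earlier primary screen, cut at about 8% in these data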
MOR-DOR barr ag: agonists of MOR-DOR heterodimerization, counter-screen for MC4R biased agonist project, cell-based, luminescence; shares compounds with MC4R barr agon; U2OS PathHunter beta-arrestin, beta-gal luminescence; percent of deltorphin B response, DMSO zero; activation, % at 9.2 µM; 2,400 compounds, 5.8% hits; AID 602194, 2012;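 active means mean activation across replicates exceeds the hit threshold derived in the earlier primary screen, cut at about 18% in these data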
Numbers stand for hits; . = inactive; / = not tested or not shown. Compounds with a hit are over-represented: about 4.7% of the library has one in this group of screens.

SMILES	MC4R barr agon	MC4R antag cAMP	GAA850 FXN act	AHR activator	HTR2A ag	MC4R barr conf	MOR-DOR barr ag
Cc1ccc(-c2cc(C(=O)N(C)Cc3cnn(C)c3C)c3cc(Br)ccc3n2)cc1	9.7	.	.	.	.	.	.
O=C(Nc1ccccc1)Nc1nnc(CSCc2ccccc2Cl)s1	11	.	.	.	.	.	.
Cc1ccc(S(=O)(=O)N2C[C@H]3C(=O)C[C@@H](c4cccs4)N(S(=O)(=O)c4ccc(C)cc4)[C@H]3C[C@H]2c2ccccc2)cc1	/	/	/	/	.	/	/
CCOC(=O)N1CCN(C(C(=O)NC2CCCC2)C(C)C)CC1 (stereo not drawn)	/	/	/	/	.	/	/
N#Cc1nc(-c2ccc(OCc3ccc(Cl)cc3)cc2)oc1NCc1cccnc1	15	.	.	.	.	.	.
CC(=O)c1cccc(NC(=O)CNC(=O)c2sc3ccccc3c2Cl)c1	19.2	.	.	.	.	24.3	18.2
CCCCOc1ccc(C(=O)NCC(=O)NC2CCN(Cc3ccccc3)CC2)cc1	.	.	.	.	.	/	/
NC(Cc1ccc(Cl)cc1)c1csc(Nc2ccc(C(=O)c3ccccc3)cc2)n1 (stereo not drawn)	12	.	.	/	.	18	19
COc1ccc(-c2cnnc(N/N=C/c3ccc(OC)c(OC)c3)n2)cc1	12.7	.	.	.	.	.	.
CCOc1cc(/C=N/NC(=O)c2nn(C)cc2Br)ccc1OCc1ccccc1Cl	12	.	.	.	.	.	.
CCCCCCCCCCS(=O)(=O)N/N=C/c1ccc([N+](=O)[O-])cc1	13	.	.	.	.	.	.
Cc1ccc([N+](=O)[O-])cc1NC(=O)c1ccccc1	.	.	.	.	.	/	/
Cc1cccc(NC(=O)c2cc(N3CCOCC3)nc3ccccc23)c1	.	.	.	.	.	/	/
O=C(CN1c2ccccc2Sc2ccccc21)NNC(=O)Nc1ccc(Cl)c(Cl)c1	23	.	.	.	.	.	.
CC(C)Cn1c(=S)[nH]c2cc(C(=O)NCc3ccccc3F)ccc2c1=O	14	.	.	.	.	.	.
O=S(=O)(c1ccc2c(c1)C(=NO)c1cc(S(=O)(=O)N3CCCCC3)ccc1-2)N1CCCCC1	.	.	.	.	.	/	/
O=C(CCCCCn1c(=S)[nH]c2ccccc2c1=O)NCc1ccc2c(c1)OCO2	10	.	.	.	.	.	.
COC(=O)c1ccc(NC(=O)c2ccc3c(c2)OCO3)cc1	.	.	.	.	.	/	/
COc1ccc(NC(=O)CN(C)C(=O)/C=C/c2ccc(S(=O)(=O)N3CCCCCC3)cc2)cc1	30	.	.	.	.	11	.
CC(=O)n1cc([C@@H]2C=C(C(=O)Nc3ccccc3)O[C@H](OCc3ccc(CO)cc3)C2)c2ccccc21	.	.	.	.	.	/	/
Cc1[nH]nc2nc(SCC(=O)NC3CCCCC3)n(-c3ccc(Br)cc3)c(=N)c12	16.6	.	.	.	.	.	23.1
Cc1cc(C)nc(Nc2n[nH]c(-c3ccccc3Br)n2)n1	.	.	.	.	.	/	/
C#CCOc1ccc(/C=C2\SC(=S)N(Cc3cccnc3)C2=O)cc1	13	.	.	.	.	.	.
CCc1nnc2n1N=C(c1ccc(Br)cc1)CS2	.	.	.	.	.	/	/
O=C(/C=C/c1cn(CC(O)CN2CCCCC2)c2ccccc12)c1ccccc1 (stereo not drawn)	.	.	.	/	.	/	/
SMILES	MC4R barr agon	MC4R antag cAMP	GAA850 FXN act	AHR activator	HTR2A ag	MC4R barr conf	MOR-DOR barr ag
COc1ccc(NC(=S)Nc2ccccc2)cc1	.	.	.	.	.	/	/
COc1ccc(N2CCN(C(CNC(=O)C(C)C)c3ccc4c(c3)OCO4)CC2)cc1 (stereo not drawn)	.	.	.	.	.	/	/
O=C1CCCN1C(=O)COc1ccccc1[N+](=O)[O-]	.	.	.	.	.	/	/
COc1ccc(NC(=O)CN(C)C(=O)/C=C/c2ccc(OCc3ccccc3)cc2)cc1	19	.	.	.	.	.	.
O=C1c2ccccc2C(=O)c2c(Nc3ccc(CCO)cc3)ccc(O)c21	19	.	.	69	.	.	.
Cc1cc(C(=O)COC(=O)CNS(=O)(=O)c2ccc3ccccc3c2)c(C)n1-c1ccccc1	.	.	.	.	.	/	/
Cc1ccc(/C=N/NS(=O)(=O)c2ccc([N+](=O)[O-])cc2)o1	.	.	.	.	.	/	/
COc1ccc(NC(=O)[C@@H]2CC=C[C@@H]3CCN(Cc4ccc(Cl)c(Cl)c4)C(=O)[C@@H]32)cc1	13	.	.	.	.	11	.
CCC12CCCN3CCC4(C(=C(C(=O)OC)C1)Nc1ccccc14)C32 (stereo not drawn)	10	.	.	/	.	.	.
FC(F)Sc1ccc(NC(=S)NC(c2ccccc2)c2ccccc2)cc1	9.6	.	.	.	.	.	.
COc1ccc(C(=O)NC2CCSc3ccccc32)cc1 (stereo not drawn)	.	.	.	.	.	/	/
CCOC(=O)CC(=O)CSc1nc(-c2ccc3c(c2)OCO3)cc(C(F)(F)F)c1C#N	25.5	.	.	60.3	.	8.9	.
COc1cc(NS(=O)(=O)c2ccc(NC(=S)NC(=O)c3sc4ccccc4c3Cl)cc2)ncn1	15	.	.	.	.	19	.
Cc1nc(SCC(=O)NC2(C#N)CCCC2)n(CC(C)C)c1C	.	.	.	/	.	/	/
CCc1ccc(Nc2nnc(SCC(=O)NC(=O)c3cccn3C)s2)cc1	20	.	.	.	.	.	.
CCN(C(=O)c1cc2c(=O)[nH]c3ccc(C)cc3c2s1)c1ccc(F)cc1	12	.	.	.	.	.	.
COc1cc(OC)cc(C(=O)NC(=S)Nc2ccc(NC(=O)c3ccco3)cc2)c1	12	.	.	.	.	.	.
O=c1[nH]c(=O)c2ncc(-c3ccc(Cl)cc3)nc2[nH]1	/	/	/	.	/	/	/
O=C(O)c1cccc2c(/C=N/Nc3ccccn3)c[nH]c12	.	.	.	.	.	/	/
